Data published in PMC3996483 (Scientific Reports, 2014).
Entries after “also recorded” stand apart in the source; their conditions may differ.

T1: NS5A^33–202 domain 1, HCV genotype 1b (con1) (Hepatitis C virus genotype 1b, UniProt Q9WMX2)
T1 sequence (Q9WMX2 2005-2174): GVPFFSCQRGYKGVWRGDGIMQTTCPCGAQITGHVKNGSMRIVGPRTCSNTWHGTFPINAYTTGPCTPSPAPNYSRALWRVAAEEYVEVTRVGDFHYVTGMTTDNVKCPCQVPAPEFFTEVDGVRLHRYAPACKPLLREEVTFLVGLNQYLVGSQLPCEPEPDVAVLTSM

T2: NS5A^26–202 domain 1, HCV genotype 1b (con1) (Hepatitis C virus genotype 1b, UniProt Q9WMX2)
T2 sequence (Q9WMX2 1998-2174): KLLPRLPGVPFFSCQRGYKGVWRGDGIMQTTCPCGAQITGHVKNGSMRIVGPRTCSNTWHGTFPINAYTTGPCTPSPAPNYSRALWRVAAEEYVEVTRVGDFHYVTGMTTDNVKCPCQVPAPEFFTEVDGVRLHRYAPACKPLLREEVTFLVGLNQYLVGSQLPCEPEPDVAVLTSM

T3: L31V NS5A^26–202, HCV genotype 1b (con1) (Hepatitis C virus genotype 1b, UniProt Q9WMX2, L2003V)
T3 sequence (Q9WMX2 1998-2174 L2003V): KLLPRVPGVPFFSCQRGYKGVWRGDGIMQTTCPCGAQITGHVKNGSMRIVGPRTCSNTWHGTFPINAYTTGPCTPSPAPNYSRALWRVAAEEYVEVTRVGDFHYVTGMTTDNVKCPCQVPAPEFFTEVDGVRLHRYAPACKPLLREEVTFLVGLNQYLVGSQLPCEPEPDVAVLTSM

T4: Y93H NS5A^33–202, HCV genotype 1b (con1) (Hepatitis C virus genotype 1b, UniProt Q9WMX2, Y2065H)
T4 sequence (Q9WMX2 2005-2174 Y2065H): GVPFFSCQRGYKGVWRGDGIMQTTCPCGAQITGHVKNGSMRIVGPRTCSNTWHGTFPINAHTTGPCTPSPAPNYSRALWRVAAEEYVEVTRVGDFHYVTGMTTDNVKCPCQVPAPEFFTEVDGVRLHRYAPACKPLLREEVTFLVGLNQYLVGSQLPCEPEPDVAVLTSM


Key:
[1] = test system: HCV replicon (NS5A genotypes and subtypes); conditions: cited from earlier work
[2] = target: T1, NS5A^33–202 domain 1, HCV genotype 1b (con1); test: SEC-MALLS analysis of NS5A oligomerisation state; conditions: NS5A^33–202 alone 39 ± 5 kDa (dimer), dimerisation state not affected
In short: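 Multi-angle laser light scattering was run in batch mode (0.1 ml/min) and after size-exclusion (0.35 ml/min). Protein was run at 0.3–4 mg/ml with refractive-index detection and dn/dc 0.185; BSA served as control. Weight-average molar mass was taken from all points.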

[3] = test system: HCV genotype 1a; conditions: cited from earlier work
[4] = Solubility; format: physicochemical; conditions: pH 7, aqueous buffer
[5] = target: T1, NS5A^33–202 domain 1, HCV genotype 1b (con1); test: MST binding assay, NS5A domain 1 residues 33–202
In short: (§1)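 Recombinant HCV 1b (con1) NS5A was expressed with a 6-His/TEV tag, Ni- and size-exclusion purified, and the tag cleaved. Ligand: 16-step 2–4-fold dilutions. Capillaries were heated at 40% laser for 30 s, then cooled 5 s. Fnorm normalised to baseline and maximum; KD by mass-action fit; ≥3 replicates.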

[6] = target: T2, NS5A^26–202 domain 1, HCV genotype 1b (con1); test: MST binding assay, NS5A domain 1 residues 26–202
In short: as §1

[7] = target: T3, L31V NS5A^26–202, HCV genotype 1b (con1); test: MST binding assay, L31V resistance mutant
[8] = target: T4, Y93H NS5A^33–202, HCV genotype 1b (con1); test: MST binding assay, Y93H resistance mutant
[9] = test system: Y93H NS5A^33–202, HCV genotype 1b (con1); test: MST binding assay, Y93H resistance mutant; set-up: species or system Hepatitis C virus; conditions: MST in vitro assay, Y93H NS5A^33–202 vs NS5A^33–202
[10] = test system: HCV genotype 1b (con1); conditions: cited from earlier work
[11] = test system: HCV genotype 2a (J6); conditions: cited from earlier work
[12] = test system: HCV genotype 3a (S52); conditions: cited from earlier work
[13] = target: the molecule itself; test: SEC-MALS

Row | Molecule | resistance conferred by L31V/M/F mutations ([1]; NS5A L31V/M/F) | resistance conferred by Y93H/N/C mutations ([1]; NS5A Y93H/N/C) | EC50 ([1]; replicon, most genotypes and subtypes) [nM] | average molecular weight of NS5A^33–202 after addition of substance [2] [kDa] | decrease in EC50 by Y93H/C resistance mutation ([3]; genotype 1a (H77), Y93H/C) [fold] | EC50 ([3]; replicon, genotype 1a (J1)) [nM] | solubility [4] [µg/mL] | Kd [5] [nM] | Compound binding after incubation of NS5A with excess 5rU ([5]; MST, NS5A^33–202 incubated with 100-fold excess 5rU prior to adding compound) | Kd [6] [nM] | KD / binding (in words) [7] | Kd [8] [nM] | decrease in KD (binding), Y93H versus wild type [9] [fold] | resistance conferred by L31V mutation ([10]; replicon assays, L31V) [fold] | decrease in EC50 by Y93H/C resistance mutation ([10]; replicon, Y93H/C) | decrease in EC50 by Y93H/C resistance mutation ([11]; Y93H/C) [fold] | EC50 ([11]; replicon) [nM] | decrease in EC50 by Y93H/C resistance mutation ([12]; Y93H/C) | EC50 ([12]; replicon) [nM] | stoichiometry N [13]
1 | COC(=O)N[C@H](C(=O)N1CCC[C@H]1c1nc(-c2ccc(-c3ccc(-c4c[nH]c([C@@H]5CCCN5C(=O)[C@@H](NC(=O)OC)C(C)C)n4)cc3)cc2)c[nH]1)C(C)C [BMS-790052, daclatasvir] | 23- to 3,350 fold | 19- to 47,000 fold | 0.002 to 0.15 | 41 ± 7 | 220 | 1.1 | < 1.6 | 8 ± 3 | eliminated binding | 210 ± 46 | did not show any detectable binding; also recorded: no detectable binding | > 500 | > 50 | 23 | ~ 5 fold | 143 | 14 | 2,111 fold | 0.9 | 
2 | HCV genotype 1b (con1) NS5A domain 1, residues 33–202 (domain or fragment, Hepatitis C virus genotype 1b (con1), UniProt Q9WMX2 2005-2174, looked up) GVPFFSCQRGYKGVWRGDGIMQTTCPCGAQITGHVKNGSMRIVGPRTCSNTWHGTFPINAYTTGPCTPSPAPNYSRALWRVAAEEYVEVTRVGDFHYVTGMTTDNVKCPCQVPAPEFFTEVDGVRLHRYAPACKPLLREEVTFLVGLNQYLVGSQLPCEPEPDVAVLTSM |  |  |  |  |  |  |  |  |  |  |  |  |  |  |  |  |  |  |  | 2
